The results in this text go back to ChEMBL document CHEMBL2384954, “Benzofuran-, benzothiophene-, indazole- and benzisoxazole-quinones: excellent substrates for NAD(P)H:quinone oxidoreductase 1” (Bioorg Med Chem, 2013).

Experiment [1] has as its target NAD(P)H dehydrogenase [quinone] 1 (Homo sapiens) (UniProt P15559). Nature of the experiment: Activity at human recombinant NQO1 assessed as average rate of irreversible NADH oxidation after 30 to 40 mins by HPLC analysis. Put shortly:
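Recombinant human NQO1 incubated with 50 µM quinone and 200 µM NADH in 25 mM Tris-HCl pH 7.4, 30–40 min at 22 °C. Reverse-phase C18 HPLC with methanol/10 mM potassium phosphate pH 6.0 gradient; NADH oxidation quantified at 340 nm. Average rate expressed as µmol NADH oxidized/min/mg NQO1.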

The target is the same in experiment [2]. In words: Activity at human recombinant NQO1 assessed as initial rate of cytochrome c reduction during the first 0 to 30 s by spectrophotometry.

Sequence of NAD(P)H dehydrogenase [quinone] 1 (Homo sapiens) (P15559 whole entry): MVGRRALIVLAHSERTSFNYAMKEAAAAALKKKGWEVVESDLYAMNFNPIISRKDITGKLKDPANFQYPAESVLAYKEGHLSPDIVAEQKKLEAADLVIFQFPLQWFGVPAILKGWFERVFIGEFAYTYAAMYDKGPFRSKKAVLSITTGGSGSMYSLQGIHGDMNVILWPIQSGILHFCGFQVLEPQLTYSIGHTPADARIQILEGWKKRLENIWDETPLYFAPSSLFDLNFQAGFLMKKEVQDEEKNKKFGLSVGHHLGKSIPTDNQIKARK

Turning to `COC1=CC(=O)c2c(c(C)c(CO)n2C)C1=O`, the Activity in experiment [1] was determined as 2.49 µmol/min/mg.
For `COC(=O)c1cc2c(s1)C(=O)C=C(OC)C2=O`, the figures for the Activity in experiment [1] and in experiment [2] were 53.9 µmol/min/mg and 555 µmol/min/mg, respectively.
For `COC1=CC(=O)c2oc(C)c(C(C)O)c2C1=O` (stereo not given), in that order: 87.9 µmol/min/mg and 585 µmol/min/mg.
`COC1=CC(=O)c2sc(CO)c(C)c2C1=O`: in experiment [2], the Activity turned out to be 468 µmol/min/mg.
With `COC1=CC(=O)c2sc(C=O)cc2C1=O`, the Activity in experiment [1] turned out to be 27.4 µmol/min/mg; in experiment [2], 897 µmol/min/mg.
For `COC1=CC(=O)c2c(c(CO)nn2C)C1=O`, in that order: 38.1 µmol/min/mg and 247 µmol/min/mg.
For `COC1=CC(=O)c2sc(CO)cc2C1=O`, in that order: 63.8 µmol/min/mg and 927 µmol/min/mg.
Turning to `COC1=CC(=O)c2c(c(CO)c(C)n2C)C1=O`, the Activity in experiment [1] stood at 1.25 µmol/min/mg.
Turning to `COC1=CC(=O)c2sc(C)cc2C1=O`, the Activity in experiment [1] was 5.51 µmol/min/mg; in experiment [2] it was 553 µmol/min/mg.
Turning to `COC1=CC(=O)c2sc(C)c(CO)c2C1=O`, the Activity in experiment [2] was determined as 236 µmol/min/mg.
Take `COC1=CC(=O)c2oc(CO)c(C)c2C1=O`: the Activity in experiment [1] is 80.8 µmol/min/mg; in experiment [2], 1020 µmol/min/mg.
As for `CC1=CC(=O)c2ccccc2C1=O`, the Activity in experiment [2] was found to be 1220 µmol/min/mg.
With `COC1=CC(=O)c2c(c(C)nn2C)C1=O`, the Activity worked out at 19.6 µmol/min/mg in experiment [1] and 55.3 µmol/min/mg in experiment [2].
Regarding `COC1=CC(=O)c2sc(COC(C)=O)cc2C1=O`, the values for the Activity in experiment [1] and in experiment [2] were 24.5 µmol/min/mg and 900 µmol/min/mg, respectively.
For `COC1=CC(=O)c2onc(C)c2C1=O`, in that order: 27.6 µmol/min/mg and 290 µmol/min/mg.
